Results pooled from the literature.
Each line is one published result; the experiments were not run side by side.
Target: Casein kinase II subunit alpha' (CSNK2A2, Homo sapiens, UniProt P19784)

O=c1[nH]c2ccccc2n1C1CCN(Cc2ccc(-c3[nH]c4cc5ncnc5cc4nc3-c3ccccc3)cc2)CC1 — remaining signal (cell-free assay; 0.5 µM): 101%
Cc1nn(C)cc1-c1nc2c(N3CCN(Cc4ccc(Cl)cc4)CC3)c(Cl)cnc2[nH]1 — remaining binding (binding, competition with immobilised ligand; 1 µM): 67%
Cn1cncc1[C@@](O)(COc1ccc(C#N)cc1-c1ccc(OC(F)(F)F)cc1)c1ccc(C#N)cc1 — remaining binding (cell-free assay, competition with immobilised ligand; 1 µM): 100%
COc1ncccc1-c1cnn2ccc(N3CCN(C(=O)OC(C)C)CC3)nc12 — remaining binding (binding, competition with immobilised ligand; 1 µM): 62%
C#Cc1n[nH]c2c(-c3cn([C@@H](C)c4ccccc4)c(=O)[nH]c3=O)cc(F)cc12 — inhibition (enzyme activity, inhibitor; 0.1 µM): 1.5%
Cn1cc(-c2cccc(N3CCc4c(sc5c4CC(C)(C)C5)C3=O)c2CO)cc(Nc2ccncn2)c1=O — inhibition (enzyme activity, inhibitor; 1 µM): 4%
CN[C@@H]1C[C@H]2O[C@@](C)([C@@H]1OC)n1c3ccccc3c3c4c(c5c6ccccc6n2c5c31)C(=O)NC4 — activity vs control (enzyme activity, inhibitor; 0.5 µM): 66.6%
Cn1cc(-c2cc(F)cc(N3CCn4c(cc5c4CCCC5)C3=O)c2CO)cc(Nc2ccc(N3CCN(C4COC4)CC3)cn2)c1=O — inhibition (enzyme activity, inhibitor; 0.1 µM): 1%
C#Cc1n[nH]c2c(-c3cn([C@@H](C)c4ccccn4)c(=O)[nH]c3=O)cc(F)cc12 — inhibition (enzyme activity, inhibitor; 0.1 µM): 3.3%
Nc1ncc(-c2nc(N3CCOCC3)nc(N3CCOCC3)n2)c(C(F)F)n1 — remaining binding (binding, competition with immobilised ligand; 10 µM): 69%
